A selection: hits, their analogues and other compounds. The true share with any hit is near 3.7%.
KCNK3 inh: human KCNK3 channel inhibition, primary screen; O14649; CHO-KCNK3 thallium flux, FluxOR fluorescence; hits give low values; B-score at 10 µM; hit rate 0.84% among 340,000; AID 602410;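 active means B-score under library mean minus 4 SD, starting fluorescence ratio at most library mean plus 5 SD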;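 further: more negative B-score means stronger inhibition of thallium flux through KCNK3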
Kir21 inh: blocks the mouse Kir2.1 inward-rectifier potassium channel; hit rate 0.85% among 310,000; P35561; HEK293-Kir2.1, FluxOR thallium flux fluorescence; hits give low values; B-score at 10 µM; AID 1672;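 active means fluorescence ratio B-score at or below minus 3 SD of library scores, with starting-brightness B-score within 2 SD, cut at about -4.2 in these data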;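 further: channel flux triggered by added potassium and thallium sulfate stimulus; B-score of peak minus minimum fluorescence over baseline after thallium stimulus; more negative B-score means stronger Kir2.1 block with less thallium influx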
Target sequence (P35561 whole entry, looked up): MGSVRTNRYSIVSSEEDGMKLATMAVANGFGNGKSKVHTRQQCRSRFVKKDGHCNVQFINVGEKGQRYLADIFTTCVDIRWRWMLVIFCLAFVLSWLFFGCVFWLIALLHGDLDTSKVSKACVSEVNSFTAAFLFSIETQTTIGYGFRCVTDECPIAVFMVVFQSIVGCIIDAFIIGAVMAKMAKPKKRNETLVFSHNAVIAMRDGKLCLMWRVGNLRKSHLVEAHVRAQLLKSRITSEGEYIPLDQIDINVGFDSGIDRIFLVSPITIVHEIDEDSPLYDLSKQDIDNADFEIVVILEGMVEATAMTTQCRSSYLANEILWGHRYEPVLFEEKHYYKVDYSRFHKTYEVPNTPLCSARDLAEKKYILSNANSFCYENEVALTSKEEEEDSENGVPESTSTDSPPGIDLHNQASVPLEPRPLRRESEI
KCNQ1 act: human KCNQ1 channel potentiation or activation. P51787. CHO-K1 KCNQ1, thallium flux FluxOR fluorescence; hits give high values. B-score at 10 µM. hit rate 0.35% among 310,000. AID 2648;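 active means fluorescence ratio B-score, a plate-corrected score, at least three library SD, with initial intensity B-score within 5 SD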
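Schedule – 37 °C overnight plating, 90-min dark dye load, 20-min compound pretreatment · System – stable KCNQ1 CHO-K1 line · Probe or stimulus – thallium- and potassium-containing depolarizing buffer · Measured by – kinetic FluxOR fluorescence, 10 s baseline plus 110 s post-stimulus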
hERG protect: compounds protecting human hERG from proarrhythmic drug block; Q12809; CHO-hERG, FluxOR thallium flux, dofetilide IC70 present; activation (rescue from dofetilide block), less the hit threshold, % at 10 µM; hit rate 0.51% among 310,000;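 active means activation above the mean of controls blocked by dofetilide plus 5 SD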;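 further: thallium influx through hERG after potassium depolarization seen as dye fluorescence rise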
KCNQ1 inh: human KCNQ1 channel inhibition; P51787; CHO-K1 KCNQ1, FluxOR thallium flux fluorescence; hits give high values; B-score at 10 µM; hit rate 1.3% among 310,000;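 active means compounds whose thallium flux B-score, printed positive for inhibition, exceeds three library SD while starting fluorescence stays within three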;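 further: channel opened by potassium depolarization with thallium stimulus after 20 min compound exposure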
KCNK9 block: human KCNK9 channel inhibition | Q9NPC2 | HEK293 KCNK9, FluxOR thallium flux fluorescence; hits give low values | B-score at 10 µM | hit rate 1.2% among 310,000 | AID 488922;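 active means ratio B-score over 3 SD below the library mean, with starting fluorescence within 5 SD of its mean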;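 further: negative B-score means less thallium flux so channel inhibition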
KCNK3 inh conf: human KCNK3 channel inhibition, confirmation assay; hit rate 99% among 2,400; shares compounds with KCNK3 inh; ratio percent of control, % at 10 µM; CHO-KCNK3 thallium flux, FluxOR fluorescence; 0% buffer, 100% carvedilol maximal block;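 active means ratio percent of control, averaged over triplicates, above buffer control mean plus 5 SD, cut at about 64% in these data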;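 further: ratio is the fluorescence rise from min to max over baseline after thallium stimulus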
KCNK3 noninduced: KCNK3 inhibitor counter-screen hit in non-induced cells; shares compounds with KCNK3 inh; non-induced KCNK3 parental cells, FluxOR thallium flux; hits give low values; thallium flux ratio (lower = more inhibition) at 10 µM; hit rate 40% among 2,400;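 active means thallium flux ratio, averaged over three wells, more than 5 SD below the buffer control mean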;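 further: host cells are CHO cells without KCNK3 induction; ratio is peak minus trough fluorescence over baseline then normalized to buffer controls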
* hit, by the source's call; i = inactive; · = not tested or not shown.

SMILES	KCNK3 inh	Kir21 inh	KCNQ1 act	hERG protect	KCNQ1 inh	KCNK9 block	KCNK3 inh conf	KCNK3 noninduced
CCN(Cc1ccccc1)C(=O)c1cc2c(=O)oc3ccc(C)cc3c2s1	-8.89*	-0.16	i	-20.4	6*	i	111.0*	0.123*
Cc1ccc(-c2csc3ncnc(N4CCc5ccccc5C4)c23)cc1	i	-0.8	i	-13.4	i	i	·	·
Cc1cc(NC(=O)c2cc(C(C)C)on2)nn1Cc1ccc(Cl)cc1	-9.51*	-0.41	i	-11.0	i	i	104.7*	i
O=C(Nc1ccccc1)c1sccc1Oc1ccc([N+](=O)[O-])cc1F	-8.97*	-0.2	i	-9.4	i	i	112.7*	i
O=C(Nc1ccc(S(=O)(=O)N2CCOCC2)cc1)c1cc(-c2cc(Cl)ccc2O)n[nH]1	-8.75*	1.33	i	-15.5	i	i	128.0*	0.134*
C=C1C(=O)C23C(O)C1CCC2C12CCCC(C)(COC(C)=O)C1C(O)C3(O)OC2 (stereo not drawn)	i	·	·	·	·	·	·	·
O=C(NCc1ccccc1)C1COc2ccccc2O1 (stereo not drawn)	i	0.19	i	-6.7	i	i	·	·
CCOC(=O)c1csc(NC(=O)CN2CCN(C)CC2)n1	i	0.55	i	-6.5	i	i	·	·
COc1ccc(-c2csc(N(CC3CCCO3)C(=O)c3ccccc3)n2)cc1 (stereo not drawn)	-8.91*	-0.33	i	-10.3	i	i	89.0*	i
Cc1ccc(NC(=O)N(Cc2ccco2)C(C)c2ccco2)cc1C (stereo not drawn)	-9.02*	-0.52	i	-7.5	i	i	110.0*	i
Cc1ccc(-c2cc(C(=O)N3CCCCC3)c3ccccc3n2)cc1C	-8.91*	-0.02	i	-15.8	i	i	84.7*	0.154*
Cc1ccc(S(=O)(=O)N2CCOCC2)cc1NC(=O)COC(=O)CNC(=O)c1ccc(Cl)cc1Cl	-10.5*	-0.22	i	-2.6	i	i	87.3*	i
COc1ccc(C=Nc2ccc3[nH]ncc3c2)c(O)c1	i	-0.99	i	-7.9	i	i	·	·
COc1cccc(-c2nc(CS(=O)(=O)CC(=O)NC3CCC(C)CC3)c(C)o2)c1 (stereo not drawn)	-10.4*	-0.87	i	-6.3	i	i	0.0	i
CC(NC1CCCC1)c1ccccc1 (stereo not drawn)	i	-0.27	i	-11.0	i	i	·	·
COc1ccc(NC(C)(C)c2nnnn2-c2c(C)cccc2C)cc1	i	-0.23	i	-8.9	i	i	·	·
CCCCCCCCC(=O)Nc1cc(C)ccc1OC	-10.7*	0.07	i	-13.2	i	i	102.7*	i
CC(C)c1ccc(NC(=S)Nc2cccc3ccccc23)cc1	-8.85*	0.02	i	-7.9	i	i	105.3*	i
CCOc1ccccc1N1CCN(C(=S)NCc2ccc(Cl)cc2)CC1	-9.04*	-0.05	i	-12.1	i	i	119.3*	i
CC1(C)CC(N(Cc2ccc(F)cc2)C(=O)c2ccc(F)cc2)CCO1 (stereo not drawn)	i	-0.56	i	-3.5	i	i	·	·
Cc1noc(C)c1COC(=O)C1CCN(S(=O)(=O)c2c(Cl)cccc2Cl)CC1	-8.98*	0.95	i	-11.3	i	i	114.0*	i
CC1Cc2ccccc2N1C(=O)COC(=O)c1ccc(N(C)C)cc1 (stereo not drawn)	i	·	·	·	·	·	·	·
C=CCn1c(SCC(=O)c2cccs2)nc2sc(C)c(C)c2c1=O	-9.52*	1.07	i	-3.0	i	i	115.3*	0.147*
Cc1cc(C)n(-c2nc(NCCN(C)C)c3c4c(sc3n2)COC(C)(C)C4)n1	i	-1.06	i	-11.8	i	i	·	·
CCCOc1ccc(C(=O)CCN2CCN(C(=O)OCC)CC2)cc1	i	·	·	·	·	·	·	·
SMILES	KCNK3 inh	Kir21 inh	KCNQ1 act	hERG protect	KCNQ1 inh	KCNK9 block	KCNK3 inh conf	KCNK3 noninduced
CN1CCN(C2=C(Cl)C(=O)c3ccccc3C2=O)CC1	-14.3*	·	·	·	·	·	160.0*	0.0567*
c1ccc(-c2noc(CN3CCN(c4ccccc4)CC3)n2)cc1	i	0.32	i	-10.3	i	i	·	·
CC(C)(C)N(NS(=O)(=O)c1ccc(F)cc1)c1ccccc1	i	-0.08	i	-11.4	i	i	·	·
C[C@H](CO)N1C[C@H](C)[C@@H](CN(C)CC2CCCCC2)Oc2c(NC(=O)C3CC3)cccc2C1=O	-12.2*	·	·	·	·	·	103.7*	i
Cc1ccc(-n2c(C)cc(/C=N/Nc3ccc([N+](=O)[O-])cn3)c2C)cc1	-12.5*	-0.22	i	-3.5	i	i	0.0	i
CCCCC(=O)Oc1c(S(=O)(=O)c2ccc(C)cc2)c(C)nn1C(C)(C)C	-9.93*	1.65	i	-1.4	i	i	95.3*	i
OC1(c2cccc(C(F)(F)F)c2)CCN(c2ncnc3c2[nH]c2ccc(F)cc23)CC1	-11.9*	·	·	·	·	·	131.7*	i
S=C(NCc1cccs1)Nc1cccc(Cl)c1	i	-0.31	i	-11.4	i	i	·	·
CC(C)CNC(=O)c1cc2nc3c(c(C(F)(F)F)n2n1)CCc1ccccc1-3	-16.8*	1.12	i	1.2	i	i	56.3*	i
CCC(C(=O)NCCc1c[nH]c2ccc(C)cc12)c1ccccc1 (stereo not drawn)	-8.81*	-4.51*	i	-2.5	i	-7.75*	110.0*	i
CC(C)(C)c1nc(SCC(=O)NCc2cccs2)c2ccccc2n1	i	-1.98	i	-20.0	i	i	·	·
C#CCN1C(C)=C(C(=O)OC)C(c2cccc([N+](=O)[O-])c2)C(C(=O)OCC)=C1C (stereo not drawn)	-12.1*	·	·	·	·	·	109.0*	i
CC(C)N(C(=S)NC1CC2CCC1C2)c1ccccc1 (stereo not drawn)	-9.76*	0.28	i	-16.6	i	i	118.0*	0.16*
Cc1sc2ncnc(N3CCC(C(=O)Nc4nc(-c5cccs5)cs4)CC3)c2c1C	-8.93*	0.57	i	-17.5	i	i	94.3*	i
CCOc1ccc(CCNC(=O)c2nccnc2C(=O)O)cc1OCC	i	-0.63	i	-3.2	i	i	·	·
CN(Nc1cccc(Cl)c1)c1cccc(Cl)c1	i	·	·	·	·	·	·	·
CCOC(=O)C1(CCOc2ccccc2)CCN(Cc2ccc(O)c(OC)c2)CC1	i	-0.65	i	-13.7	i	i	·	·

Source: PubChem BioAssay
